Experimental data as given in ChEMBL document CHEMBL1127590 (J Med Chem, 1994).

How the values were obtained:
[1] = In vitro inhibitory activity against human adrenal 3-beta hydroxy-delta 5-teroid isomerase
How it was run: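 Microsomes were prepared from human adrenal tissue by homogenization and differential centrifugation. Inhibitor in 50% DMSO was preincubated 10 min at 37 °C in 100 mM potassium phosphate pH 7.5 with 1 mM NAD+. The reaction was started with 100 nM [3H]DHEA and quenched in ethanol after 15 min. DHEA-to-androstenedione conversion was measured by radio-HPLC.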

[2] = Bioavailability in dog (male Beagle) i.v. administration; type: ADME, organism-based, Canis lupus familiaris; conditions: in vivo, po, in the assay text read “oral administration” for “[…]”
How it was run: (§1)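 Male beagles received iv doses of 5 or 10 mg/kg from 5 mg/mL solutions in aqueous 40% (w/v) Molecusol, and some also received oral doses. Heparinized blood was sampled from 0 min to 24 h and assayed by HPLC (UV 304 nm, or thermospray MS). AUC∞ was calculated by the trapezoidal rule.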

[3] = Half-life after intravenous administration of 5 mg/kg/day dose in male beagles; type: ADME, organism-based, Canis lupus familiaris; set-up: route intravenous; conditions: beagle, dog, in vivo; how it was run: as §1
[4] = biological target: T1, 3-oxo-5-alpha-steroid 4-dehydrogenase 2 (Homo sapiens, UniProt P31213); test: In vitro inhibitory activity against human type 2 5-alpha reductase
T1 sequence (P31213 whole entry): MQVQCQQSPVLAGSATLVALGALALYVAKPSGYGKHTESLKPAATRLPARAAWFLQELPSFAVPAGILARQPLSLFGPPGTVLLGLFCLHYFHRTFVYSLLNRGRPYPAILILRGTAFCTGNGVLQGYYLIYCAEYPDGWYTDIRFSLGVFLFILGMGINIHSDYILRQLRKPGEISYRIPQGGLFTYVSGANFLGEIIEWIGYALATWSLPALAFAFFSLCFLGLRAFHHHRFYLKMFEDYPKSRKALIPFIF

[5] = tested on: Rattus norvegicus; test: In vivo inhibition of T stimulated prostate growth in rats was reported after oral administration at a dose 10 mg/kg/day
[6] = tested on: Rattus norvegicus; test: In vivo inhibition of T stimulated prostate growth in rats was reported after oral administration at a dose 10 mg/kg/day; type: functional, Prostate gland
How it was run: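 Rats were castrated, and 7 days later dosed orally once daily for 7 days at 10 mg/kg/day in 1 part cremophor:2 parts saline:0.5% Tween 80 (8 rats/group). Testosterone (40 μg/kg sc in corn oil) was given 4 h after each dose. Ventral prostates were weighed on day 8. Weight reduction was expressed as a percent of the finasteride reduction versus T-treated vehicle controls.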

[7] = biological target: T2, 3-oxo-5-alpha-steroid 4-dehydrogenase 1 (Homo sapiens, UniProt P18405); test: In vitro inhibitory activity against human type 1 5-alpha reductase
T2 sequence (P18405 whole entry): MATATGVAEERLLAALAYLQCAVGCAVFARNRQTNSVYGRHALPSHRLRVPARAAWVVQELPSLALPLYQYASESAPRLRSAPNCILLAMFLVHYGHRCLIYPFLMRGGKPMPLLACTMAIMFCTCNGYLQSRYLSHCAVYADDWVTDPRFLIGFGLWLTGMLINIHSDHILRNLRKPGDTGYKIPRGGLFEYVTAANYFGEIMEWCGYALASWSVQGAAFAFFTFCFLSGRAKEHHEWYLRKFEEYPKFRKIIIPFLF
How it was run: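 Used microsomes from baculovirus-infected SF-9 cells expressing recombinant human type 1 5AR, at final enzyme 0.05–5 nM. Buffer at pH 7 and 37 °C contained an NADPH-regenerating system. Inhibitor was preincubated 10 min before adding 100 nM [3H]testosterone.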

[8] = Half-life after intravenous administration of 10 mg/kg/day dose in male beagles; type: ADME, organism-based, Canis lupus familiaris; set-up: route intravenous; conditions: beagle, dog, in vivo; how it was run: as §1

Structure (SMILES) | Ki [1] [nM] | bioavailability [2] [%] | half-life [3] [h] | IC50 [4] [nM] | Reduction [5] [%] | Reduction [6] [%] | Ki [7] [nM] | half-life [8] [h]
C[C@]12CCC(=O)C=C1NCC1C2CC[C@@]2(C)C1CC[C@@H]2C(=O)NC(c1ccccc1)c1ccccc1 (stereo not given in full) | 150 | 79 | 4.8 | < 0.1 | 95 |  |  | 
C[C@]12CCC(=O)C=C1NCC1C2CC[C@@]2(C)C1CC[C@@H]2C(=O)NC(c1ccc(F)cc1)c1ccc(F)cc1 (stereo not given in full) | 320 |  | 5.2 |  | 90 |  |  | 
CC1=C2NCC3C(CC[C@@]4(C)C3CC[C@@H]4C(=O)NC(C)(C)C)[C@@]2(C)CCC1=O (stereo not given in full) | 9.2 |  |  | 1.4 |  | 0 | 12 | 
CN1CC2C(CC[C@@]3(C)C2CC[C@@H]3C(=O)NC23CC4CC(CC(C4)C2)C3)[C@@]2(C)CCC(=O)C=C12 (stereo not given in full) | 2.7 |  |  | < 0.1 |  | 12 | 8.5 | 
CC1=C2NCC3C(CC[C@@]4(C)C3CC[C@@H]4C(=O)NC(c3ccccc3)c3ccccc3)[C@@]2(C)CCC1=O (stereo not given in full) | 18 |  |  | < 0.1 |  | 38 | 3.6 | 
CN1CC2C(CC[C@@]3(C)C2CC[C@@H]3C(=O)NC(c2ccccc2)c2ccccc2)[C@@]2(C)CCC(=O)C=C12 (stereo not given in full) | 11 |  |  | 0.2 |  | 13 | 6.4 | 
CC(C)(C)NC(=O)[C@H]1CC[C@H]2[C@@H]3CC[C@H]4NC(=O)C=C[C@]4(C)[C@H]3CC[C@]12C [FINASTERIDE] | 11000 | 69 |  |  |  | 100 |  | 4.2
CN1CC2C(CC[C@@]3(C)C2CC[C@@H]3C(=O)NC(C)(C)C)[C@@]2(C)CCC(=O)C=C12 (stereo not given in full) | 6.6 | 80 |  |  |  | 54 | 87 | 1.4
C[C@]12CCC(=O)C=C1NCC1C2CC[C@@]2(C)C1CC[C@@H]2C(=O)NC12CC3CC(CC(C3)C1)C2 (stereo not given in full) | 78 |  |  |  |  | 38 | 11 | 1.8
CC1=C2NCC3C(CC[C@@]4(C)C3CC[C@@H]4C(=O)NC34CC5CC(CC(C5)C3)C4)[C@@]2(C)CCC1=O (stereo not given in full) | 9 |  |  | < 0.1 |  | 24 | 1.1 | 
CCN(CC)C(=O)[C@H]1CCC2C3CN(C)C4=CC(=O)CC[C@]4(C)C3CC[C@@]21C (stereo not given in full) | 3.6 |  |  | 2.3 |  | 52 | 180 | 
CC(C)CC(=O)[C@H]1CCC2C3CN(C)C4=CC(=O)CC[C@]4(C)C3CC[C@@]21C (stereo not given in full) | 1.1 |  | 2.2 |  | 5 |  | 3.1 | 
C[C@]12C=CC(=O)C=C1NCC1C2CC[C@@]2(C)C1CC[C@@H]2C(=O)NC12CC3CC(CC(C3)C1)C2 (stereo not given in full) | 1000 |  |  | < 0.1 |  | 14 | 74 | 
C[C@]12CCC(=O)C=C1NCC1C2CC[C@@]2(C)C1CC[C@@H]2C(=O)NC(c1ccc(Cl)cc1)c1ccc(Cl)cc1 (stereo not given in full) | 510 |  | 12 |  | 74 |  |  | 
C[C@]12C=CC(=O)C=C1NCC1C2CC[C@@]2(C)C1CC[C@@H]2C(=O)NC(c1ccccc1)c1ccccc1 (stereo not given in full) | 990 |  |  | < 0.1 |  | 0 | 48 | 
